Measured values as given in ChEMBL document CHEMBL1134988, “Prodrugs of 4'-demethyl-4-deoxypodophyllotoxin: synthesis and evaluation of the antitumor activity” (2002).
The source made the active and inactive calls. No cut-off for these calls is given here.

What was measured:
A549 = assay: In vitro cytotoxicity against A549 (human lung carcinoma) cell line.; format: functional; settings: read-out: ED50 (the source's name)
SK-MEL-2 = assay: In vitro cytotoxicity against SK-MEL-2 (human melanoma) cell line.; format: functional; settings: read-out: ED50 (the source's name)
Mus musculus [1] = assay: Antitumor activity against Lewis lung carcinoma (LLC) cells transplanted s.c. into the auxiliary region of the BDF1 mice at a formulable dose of 0.06 mmol/kg/day; Not active; format: functional, organism-based
How it was run: (§1)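 LLC cells implanted sc in the axillary region of BDF1 mice. Dosing began 24 h later: ip injection on days 1, 5 and 9 in 5% DMSO/15% Cremophore in saline. Tumour length and width measured on day 17, with TV = L×W²/2. IR (%) = (mean control TV − mean treated TV)/mean control TV × 100.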

MCF7 = assay: In vitro cytotoxicity against MCF-7 (human breast carcinoma) cell line.; format: functional; settings: read-out: ED50 (the source's name)
Mus musculus [2] = assay: Antitumor activity against Lewis lung carcinoma (LLC) cells transplanted s.c. into the auxiliary region of the BDF1 mice at a maximum tolerated dose of 0.3 mmol/kg/day; format: functional
How it was run: (§2)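 BDF1 mice carried sc LLC grafts in the axillary region. Starting 24 h after implantation, doses were given ip on days 1, 5 and 9. Tumour length and width were measured on day 17 and TV = L×W²/2. Inhibition rate (%) was the reduction in mean TV relative to the control group.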

Mus musculus [3] = assay: Antitumor activity against Lewis lung carcinoma (LLC) cells transplanted s.c. into the auxiliary region of the BDF1 mice at a maximum tolerated dose of 0.06 mmol/kg/day; format: functional; how it was run: as §2
Mus musculus [4] = assay: Antitumor activity against Lewis lung carcinoma (LLC) cells transplanted s.c. into the auxiliary region of the BDF1 mice at a maximum tolerated dose of 0.36 mmol/kg/day; format: functional; how it was run: as §2
Mus musculus [5] = assay: Antitumor activity against Lewis lung carcinoma (LLC) cells transplanted s.c. into the auxiliary region of the BDF1 mice at a formulable dose of 0.06 mmol/kg/day; format: functional; how it was run: as §1
Mus musculus [6] = assay: Antitumor activity against Lewis lung carcinoma (LLC) cells transplanted s.c. into the auxiliary region of the BDF1 mice at a maximum tolerated dose of 0.42 mmol/kg/day; format: functional; how it was run: as §2

SMILES | EC50 (A549) [nM] | EC50 (SK-MEL-2) [nM] | Inhibition rate (Mus musculus [1]) | EC50 (MCF7) [nM] | Inhibition rate (Mus musculus [2]) [%] | Inhibition rate (Mus musculus [3]) [%] | Inhibition rate (Mus musculus [4]) [%] | Inhibition rate (Mus musculus [5]) [%] | Inhibition rate (Mus musculus [6]) [%]
COc1cc([C@@H]2c3cc4c(cc3C[C@H]3COC(=O)[C@@H]32)OCO4)cc(OC)c1OC(=O)NC(C)C | 153 | 165 | inactive | 166 | – | – | – | – | –
COc1cc([C@@H]2c3cc4c(cc3C[C@H]3COC(=O)[C@@H]32)OCO4)cc(OC)c1OC(=O)CCN | 97 | 79 | – | 83 | 85 | – | – | – | –
COc1ccc(NC(=O)Oc2c(OC)cc([C@@H]3c4cc5c(cc4C[C@H]4COC(=O)[C@@H]43)OCO5)cc2OC)cc1 | 96 | 89 | inactive | 93 | – | – | – | – | –
COc1cc([C@@H]2c3cc4c(cc3C[C@H]3COC(=O)[C@@H]32)OCO4)cc(OC)c1OC(=O)CCCCCN | 89 | 77 | – | 72 | – | 89 | – | – | –
COc1cc([C@@H]2c3cc4c(cc3C[C@H]3COC(=O)[C@@H]32)OCO4)cc(OC)c1OC(=O)CCCN | 92 | 91 | – | 89 | – | – | 85 | – | –
COc1cc([C@@H]2c3cc4c(cc3C[C@H]3COC(=O)[C@@H]32)OCO4)cc(OC)c1OC(=O)Nc1ccc(F)cc1 | 86 | 78 | – | 76 | – | – | – | 69 | –
COc1cc([C@@H]2c3cc4c(cc3C[C@H]3COC(=O)[C@@H]32)OCO4)cc(OC)c1OC [DESOXYPODOPHYLLOTOXIN] | 23 | 14 | – | 11 | – | – | – | 59 | –
COc1cc([C@@H]2c3cc4c(cc3[C@@H](O[C@@H]3O[C@@H]5CO[C@@H](C)O[C@H]5[C@H](O)[C@H]3O)[C@H]3COC(=O)[C@H]23)OCO4)cc(OC)c1O [ETOPOSIDE] | 1900 | – | – | – | – | – | – | 78 | –
COc1cc([C@@H]2c3cc4c(cc3C[C@H]3COC(=O)[C@@H]32)OCO4)cc(OC)c1OC(=O)CCCCCCCN | 74 | 61 | – | 69 | – | – | – | – | 80
COc1cc([C@@H]2c3cc4c(cc3C[C@H]3COC(=O)[C@@H]32)OCO4)cc(OC)c1OC(=O)[C@H](C)N | 22 | 9 | – | 11 | 41 | – | – | – | –
COc1cc([C@@H]2c3cc4c(cc3C[C@H]3COC(=O)[C@@H]32)OCO4)cc(OC)c1OC(=O)NC1CCCCC1 | 163 | 152 | inactive | 197 | – | – | – | – | –
COc1cc([C@@H]2c3cc4c(cc3C[C@H]3COC(=O)[C@@H]32)OCO4)cc(OC)c1OC(=O)CN | 12 | 34 | – | 31 | 33 | – | – | – | –
COc1cc([C@@H]2c3cc4c(cc3C[C@H]3COC(=O)[C@@H]32)OCO4)cc(OC)c1OC(=O)NCCO | 62 | 59 | – | 46 | – | – | – | 95 | –
COc1cc([C@@H]2c3cc4c(cc3C[C@H]3COC(=O)[C@@H]32)OCO4)cc(OC)c1OCc1ccc(N)cc1 | 114 | 152 | – | 99 | 80 | – | – | – | –
COc1cc([C@@H]2c3cc4c(cc3C[C@H]3COC(=O)[C@@H]32)OCO4)cc(OC)c1OC(=O)[C@@H](N)Cc1ccccc1 | 87 | 59 | – | 72 | – | – | 80 | – | –
COc1cc([C@@H]2c3cc4c(cc3C[C@H]3COC(=O)[C@@H]32)OCO4)cc(OC)c1OC(=O)OCCCl | 92 | 72 | – | 88 | – | – | – | – | –
CCNC(=O)Oc1c(OC)cc([C@@H]2c3cc4c(cc3C[C@H]3COC(=O)[C@@H]32)OCO4)cc1OC | 132 | 143 | inactive | 142 | – | – | – | – | –
COc1cc([C@@H]2c3cc4c(cc3C[C@H]3COC(=O)[C@@H]32)OCO4)cc(OC)c1O [4'-DEMETHYLDEOXYPODOPHYLLOTOXIN] | 15 | 12 | – | 18 | – | – | – | 13 | –
